This is a sample that favours compounds with a hit; in the whole collection about 2.3% have one here.
TAAR1 antagonist: human TAAR1 antagonism | Q96RJ0 | CHO RD-HGA16 TAAR1, Fluo-8 calcium fluorescence, antagonist | inhibition, % at 3 µM | 360,000 compounds, 1.5% hits;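 active = inhibition above a per-plate cutoff, the mean inhibition of test compounds on that plate plus 3 SD, cut at about 49% in these data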;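 also: 0% = DMSO plus EC80 beta-PEA response and 100% = DMSO alone without agonist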
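Test system – hTAAR1-expressing CHO RD-HGA16 cells, Gα16-coupled · Reagent – β-PEA at EC80 concentration, post-compound challenge · Compound dosing – 3 µM, single point · Timing – 140 s kinetic read after compound, 140 s after agonist · Detection – Fluo-8 intracellular calcium dye fluorescence, real-time kinetic reads · Control set – DMSO and EC80 PEA controls · Repeats – n of 1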
OXTR potentiator: potentiates the human oxytocin receptor response; 320,000 compounds, 0.061% hits; AID 2445; activation, % at 3 µM; CHO-OTR cells, Fluo-8 calcium fluorescence, potentiator mode; 0% = oxytocin EC15, 100% = EC100;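 active = activation above that plate's cutoff, the mean activation of tested compounds plus 3 SD, cut at about 6.6% in these data, passing the limit was not always enough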;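 also: 100% uses oxytocin at 75 nM as the full agonist control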
Target sequence (P30559 whole entry, looked up): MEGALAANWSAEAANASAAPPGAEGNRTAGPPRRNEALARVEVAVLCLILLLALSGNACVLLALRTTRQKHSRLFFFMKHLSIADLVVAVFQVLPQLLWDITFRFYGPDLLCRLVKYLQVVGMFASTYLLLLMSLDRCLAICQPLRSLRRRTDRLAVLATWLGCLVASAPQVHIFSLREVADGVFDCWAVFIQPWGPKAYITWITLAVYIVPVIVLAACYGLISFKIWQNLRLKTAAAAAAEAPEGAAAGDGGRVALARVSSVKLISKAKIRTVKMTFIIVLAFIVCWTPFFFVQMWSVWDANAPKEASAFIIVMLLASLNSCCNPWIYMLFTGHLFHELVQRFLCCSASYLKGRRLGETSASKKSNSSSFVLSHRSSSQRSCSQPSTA
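Assay system: CHO cell line stably expressing human OTR | Also added: Oxytocin at about EC15, sub-maximal agonist stimulus | Times: Compound 6 min at room temperature before oxytocin, 100 s read | Measured by: Fluo-8 intracellular calcium fluorescence, ex 470-495, em 515-575 nm | Controls: EC15 oxytocin alone as 0%, 75 nM oxytocin as 100%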
V1R ag counter: activates human V1a receptor in oxytocin agonist counter-screen. P37288. CHO-V1R cells, Fluo-8 calcium fluorescence, agonist mode; 0% DMSO, 100% 3 nM vasopressin. activation, % at 3 µM. 320,000 compounds, 0.25% hits. AID 2797;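 active = activation above the mean activation of all tested compounds plus 3 SD, per screening run, cut at about 20% in these data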;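 also: signal is peak over basal fluorescence ratio across a 100 second FLIPR read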
TAAR1 ag: human TAAR1 agonism; Q96RJ0; CHO RD-HGA16 TAAR1, Fluo-8 calcium fluorescence; vehicle wells 0%, saturating PEA agonist 100%; activation, % at 3 µM; 360,000 compounds, 0.99% hits;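 active = activation above the mean activation of all test compounds in the run plus 3 SD, cut at about 38% in these data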
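Test system: RD-HGA16 (CHO) cells co-expressing Gα16 and hTAAR1 / Benchmarks: DMSO vehicle as 0%, PEA at EC100 as 100% / Repeats: no replicates (n 1) / Measure: % activation from peak over basal fluorescence ratio, DMSO-to-PEA scaled / Timing: 17-24 h plating, Fluo-8 75 min 37 °C, 30 min RT / Technique: kinetic Fluo-8 calcium fluorescence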
OXTR ag: activates the human oxytocin receptor; P30559; CHO-OTR cells, Fluo-8 calcium fluorescence; normalized: DMSO 0%, oxytocin 100%; activation, % at 3 µM; 320,000 compounds, 0.32% hits; AID 2435;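 active = activation above the mean of all tested compounds plus 3 SD, cutoff set per screening run, cut at about 20% in these data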;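 also: peak over basal fluorescence ratio from a 100 s FLIPR kinetic read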
TAAR1 ag confirm: confirmation of human TAAR1 agonists. shares compounds with TAAR1 ag. CHO RD-HGA16 TAAR1, Fluo-8 calcium fluorescence; scaled: DMSO 0%, maximal phenethylamine 100%. AID 651783. 2,400 compounds, 82% hits. activation, % at 3 µM;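 active = activation above a cutoff set at the run's mean compound activation plus 3 SD, cut at about 39% in these data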
Ga16 ag counter: counter-screen for TAAR1 agonists: nonselective agonists in parental cells. activation, % at 3 µM. CHO-Ga16 parental, Fluo-8 calcium fluorescence; normalized to maximal ATP response, DMSO zero. AID 651787. 2,400 compounds, 50% hits. shares compounds with TAAR1 ag;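 active = activation above the run cutoff, the mean activation over all tested wells plus 3 SD, cut at about 12% in these data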;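 also: 0% = DMSO wells and 100% = maximal ATP response on the peak over basal ratio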
TAAR1 desens: counter-screen for human TAAR1 agonists: agonists that desensitize TAAR1; AID 651951; shares compounds with TAAR1 ag; 2,400 compounds, 46% hits; CHO RD-HGA16 hTAAR1, Fluo-8 calcium, beta-PEA response inhibition; inhibition, % at 3 µM;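 active = inhibition above the run cutoff, the mean inhibition of all test compounds plus 3 SD, cut at about 49% in these data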;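 also: beta-PEA stimulus applied at its EC80; loss of beta-PEA calcium signal after compound pretreatment read as receptor desensitization; 0% = DMSO with beta-PEA at EC80 and 100% = DMSO alone without agonist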
Ga16 antag count: nonselective Ga16 antagonist in TAAR1 agonist counter-screen | 2,400 compounds, 39% hits | CHO-Ga16 ATP-induced calcium, Fluo-8 fluorescence | inhibition, % at 3 µM | shares compounds with TAAR1 ag;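 active = inhibition above the plate's mean compound inhibition plus 3 SD, computed per plate, cut at about 22% in these data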;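 also: 0% = EC80 ATP with DMSO and 100% = DMSO wells without ATP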
Starred values were filed as active, the others as inactive; x = no result given.

SMILES | TAAR1 antagonist | OXTR potentiator | V1R ag counter | TAAR1 ag | OXTR ag | TAAR1 ag confirm | Ga16 ag counter | TAAR1 desens | Ga16 antag count
Cc1noc(C)c1NC(=O)Nc1ccc2c(c1)C(=O)N([C@@H](C)CO)C[C@@H](C)[C@H](CN(C)C(=O)Nc1cccc3ccccc13)OCCCC[C@H](C)O2 | -8 | x | x | 0 | x | x | x | x | x
COc1ccc(Nc2nc(NCc3cccs3)nc3ccsc23)cc1OC | 23 | x | x | 6 | x | x | x | x | x
O=C(O)C1C2C=CC(C2)C1C(=O)NCCC1=CCCCC1 (centres undefined) | 71* | -1 | 1 | 72* | 0 | 89* | 2 | 84* | 6
NC(=S)NNC(=O)C12CC3CC(CC(C3)C1)C2 | 80* | -17 | 23* | 140* | 34* | 136* | 108* | 102* | 94*
Cc1cc(C(=O)COC(=O)c2ccc(NC(=O)CC#N)cc2)c(C)n1C1CC1 | -2 | x | x | 4 | x | x | x | x | x
CC(C)[C@H](NC(=O)CC1CCCC1)C(=O)N1CCC[C@H]1C(=O)NCCc1ccccc1Cl | 57* | x | x | 65* | x | 85* | -1 | 86* | 2
COc1ccc(C(c2nnnn2C2CCCC2)N2CCN(C(=O)c3ccco3)CC2)cc1OC (centres undefined) | 8 | 4 | 2 | 2 | 1 | x | x | x | x
O=c1c2ccc([N+](=O)[O-])cc2ncn1Cc1ccccc1C(F)(F)F | 7 | -11 | 0 | 51* | -1 | 8 | 22* | -2 | 12
Cc1cccc(OCC(=O)Nc2ccc(C(=O)NCC(C)C)cc2)c1 | -15 | -2 | 3 | -1 | 1 | x | x | x | x
Cc1ccn2c(CC(C)(C)C)c(-c3ccc(F)cc3)nc2c1 | -21 | x | x | -2 | x | x | x | x | x
CC1CCN(C(=O)c2ccc3c(c2NCCO)C(=O)c2ccccc2C3=O)CC1 | 21 | -12 | 0 | 48* | 4 | 15 | 10 | 30 | 25*
CC(C)NS(=O)(=O)c1ccc(NC(=O)C(C)Oc2ccc(C(=O)c3ccccc3)cc2)cc1 (centres undefined) | 105* | -18 | 66* | 123* | 54* | 122* | 84* | 105* | 86*
O=C(NCCc1ccccc1)c1nc2nc(-c3cccs3)cc(C(F)(F)F)n2n1 | 84* | -6 | -1 | 84* | -3 | 91* | 4 | 90* | 18
COc1ccc(-c2cc(C(=O)NCC3CCCO3)c3ccccc3n2)cc1 (centres undefined) | 11 | -9 | -1 | 8 | -1 | x | x | x | x
CCOc1ccc(-c2c(C(=O)N/N=C(\C)c3cccs3)nnn2-c2nonc2N)cc1 | -10 | -6 | 11 | 85* | 4 | 98* | 63* | 19 | 7
O=C(CNC(=O)c1cccs1)N/N=C/c1ccccc1[N+](=O)[O-] | -18 | -4 | 1 | 5 | -1 | x | x | x | x
O=C(CN1C(=O)NC2(CCOc3ccccc32)C1=O)c1ccc(F)c(F)c1 (centres undefined) | 2 | -9 | 0 | 5 | 2 | x | x | x | x
CCc1c(Cc2cccc(F)c2)ncn1CCc1ccccc1OC | -18 | x | x | 40* | x | 50* | 5 | 15 | 13
COc1ccc(NC(=O)CCc2nc(-c3ccccc3F)no2)cc1 | 15 | -18 | 7 | 48* | 9 | 67* | 8 | 44 | 20
Cc1ccc(OP(=O)(Nc2c(C)n(C)n(-c3ccccc3)c2=O)Oc2ccc(C)cc2)cc1 | 5 | -4 | 4 | 50* | 3 | 27 | 8 | 8 | 6
